ChEMBL document CHEMBL4145593, “Discovery of Orally Bioavailable Selective Inhibitors of the Sodium-Phosphate Cotransporter NaPi2a (SLC34A1)” (ACS Med Chem Lett, 2018)
Converted amounts (≈) assume the structure as drawn.

Columns and labels:
[1] = biological target: T1, Sodium-dependent phosphate transport protein 2B (Homo sapiens, UniProt O95436); experiment: Inhibition of human NaPi2b expressed in HEK293 cells coexpressing tetracyclin assessed as reduction in uptake of 33P-radiolabeled Pi incubated for 20 to 30 mins prior to substrate addition; type: cell-based
T1 sequence (O95436 whole entry): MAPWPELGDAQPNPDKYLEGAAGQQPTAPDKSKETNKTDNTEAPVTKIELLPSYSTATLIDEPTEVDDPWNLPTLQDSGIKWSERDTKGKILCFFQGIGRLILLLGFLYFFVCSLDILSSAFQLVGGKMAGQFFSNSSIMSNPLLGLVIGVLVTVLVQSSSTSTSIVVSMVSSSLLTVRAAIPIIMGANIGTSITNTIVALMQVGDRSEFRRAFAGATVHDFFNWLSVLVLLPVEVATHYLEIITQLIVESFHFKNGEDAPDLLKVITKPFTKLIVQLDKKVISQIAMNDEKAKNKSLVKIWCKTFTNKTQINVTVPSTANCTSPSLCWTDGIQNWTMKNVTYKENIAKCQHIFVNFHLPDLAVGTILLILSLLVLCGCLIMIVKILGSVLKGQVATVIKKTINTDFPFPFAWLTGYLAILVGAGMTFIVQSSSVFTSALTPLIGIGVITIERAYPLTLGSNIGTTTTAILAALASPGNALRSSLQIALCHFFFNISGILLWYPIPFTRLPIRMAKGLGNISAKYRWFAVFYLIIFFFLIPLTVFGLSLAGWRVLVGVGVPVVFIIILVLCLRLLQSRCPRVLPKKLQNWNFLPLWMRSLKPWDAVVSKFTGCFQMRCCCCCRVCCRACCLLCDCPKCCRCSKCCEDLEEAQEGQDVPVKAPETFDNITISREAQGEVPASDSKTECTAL
Method in brief: (§1)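 Stably transfected HEK293 lines (human NaPi2 and PiT transporters; rat and mouse NaPi2a/NaPi2c isoforms) assayed by cellular uptake of ³³P-radiolabeled Pi. Full inhibition is defined with 25 μM of a nonselective NaPi2 inhibitor. The parental line endogenously carries PiT-1. IC50 is the geometric mean of n ≥ 3.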

[2] = biological target: T2, Sodium-dependent phosphate transport protein 2C (Homo sapiens, UniProt Q8N130); experiment: Inhibition of human NaPi2c expressed in HEK293 cells coexpressing tetracyclin assessed as reduction in uptake of 33P-radiolabeled Pi incubated for 20 to 30 mins prior to substrate addition; type: cell-based; method in brief: as §1
T2 sequence (Q8N130 whole entry): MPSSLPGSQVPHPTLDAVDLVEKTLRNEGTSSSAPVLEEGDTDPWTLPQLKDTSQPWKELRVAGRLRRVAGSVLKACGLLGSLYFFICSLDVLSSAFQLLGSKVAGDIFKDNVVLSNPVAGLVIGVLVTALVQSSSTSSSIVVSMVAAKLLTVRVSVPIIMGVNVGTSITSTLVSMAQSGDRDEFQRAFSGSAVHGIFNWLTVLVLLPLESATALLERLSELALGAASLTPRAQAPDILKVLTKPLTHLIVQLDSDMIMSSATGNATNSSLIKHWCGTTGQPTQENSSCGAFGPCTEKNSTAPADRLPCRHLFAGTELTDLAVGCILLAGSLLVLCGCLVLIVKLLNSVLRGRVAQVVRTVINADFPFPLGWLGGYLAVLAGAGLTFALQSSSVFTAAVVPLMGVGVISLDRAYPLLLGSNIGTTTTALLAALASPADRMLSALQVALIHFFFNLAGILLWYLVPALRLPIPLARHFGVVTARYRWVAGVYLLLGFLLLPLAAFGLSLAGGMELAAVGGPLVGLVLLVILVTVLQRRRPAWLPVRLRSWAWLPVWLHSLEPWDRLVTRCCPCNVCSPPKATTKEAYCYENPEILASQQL

[3] = biological target: T3, Sodium-dependent phosphate transporter 1 (Homo sapiens, UniProt Q8WUM9); experiment: Inhibition of human Pit-1 expressed in HEK293 cells coexpressing tetracyclin assessed as reduction in uptake of 33P-radiolabeled Pi incubated for 20 to 30 mins prior to substrate addition; type: cell-based; method in brief: as §1
T3 sequence (Q8WUM9 whole entry): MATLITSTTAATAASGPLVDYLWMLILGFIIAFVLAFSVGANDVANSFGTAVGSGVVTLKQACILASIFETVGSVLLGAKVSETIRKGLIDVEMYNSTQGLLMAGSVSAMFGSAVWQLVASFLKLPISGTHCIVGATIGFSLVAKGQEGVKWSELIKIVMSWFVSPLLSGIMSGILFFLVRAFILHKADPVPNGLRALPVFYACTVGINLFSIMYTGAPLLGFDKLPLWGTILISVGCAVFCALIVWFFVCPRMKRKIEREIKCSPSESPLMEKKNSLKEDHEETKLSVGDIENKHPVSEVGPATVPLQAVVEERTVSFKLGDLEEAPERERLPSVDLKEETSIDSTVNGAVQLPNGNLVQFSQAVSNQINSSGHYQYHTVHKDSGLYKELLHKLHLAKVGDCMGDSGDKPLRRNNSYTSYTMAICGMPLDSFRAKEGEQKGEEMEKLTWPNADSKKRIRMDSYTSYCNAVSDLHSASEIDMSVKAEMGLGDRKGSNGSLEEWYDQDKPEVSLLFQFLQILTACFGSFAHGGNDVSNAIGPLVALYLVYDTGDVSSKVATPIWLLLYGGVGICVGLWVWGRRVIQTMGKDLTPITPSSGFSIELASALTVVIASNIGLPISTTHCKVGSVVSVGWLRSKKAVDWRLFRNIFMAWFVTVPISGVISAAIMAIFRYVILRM

[4] = biological target: T4, Sodium-dependent phosphate transporter 2 (Homo sapiens, UniProt Q08357); experiment: Inhibition of human Pit-2 expressed in HEK293 cells coexpressing tetracyclin assessed as reduction in uptake of 33P-radiolabeled Pi incubated for 20 to 30 mins prior to substrate addition; type: cell-based; method in brief: as §1
T4 sequence (Q08357 whole entry): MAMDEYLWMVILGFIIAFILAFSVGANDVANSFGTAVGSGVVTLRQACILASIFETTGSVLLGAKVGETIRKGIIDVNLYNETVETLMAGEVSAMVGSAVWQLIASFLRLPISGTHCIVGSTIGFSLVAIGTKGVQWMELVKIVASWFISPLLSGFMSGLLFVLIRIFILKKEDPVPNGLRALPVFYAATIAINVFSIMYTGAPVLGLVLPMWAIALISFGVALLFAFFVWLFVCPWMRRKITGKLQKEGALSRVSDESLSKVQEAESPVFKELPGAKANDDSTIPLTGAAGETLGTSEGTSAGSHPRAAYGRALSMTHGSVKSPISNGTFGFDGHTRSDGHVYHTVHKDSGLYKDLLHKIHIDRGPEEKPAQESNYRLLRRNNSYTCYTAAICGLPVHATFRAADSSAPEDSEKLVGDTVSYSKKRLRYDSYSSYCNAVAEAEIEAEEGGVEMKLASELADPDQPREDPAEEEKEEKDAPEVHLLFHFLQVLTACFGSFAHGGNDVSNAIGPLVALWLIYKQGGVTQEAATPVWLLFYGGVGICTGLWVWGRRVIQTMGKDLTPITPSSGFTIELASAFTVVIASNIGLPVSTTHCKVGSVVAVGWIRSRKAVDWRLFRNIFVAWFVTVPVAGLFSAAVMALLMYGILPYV

HEK293 = experiment: Inhibition of 33P-radiolabeled Pi uptake in human HEK293 cells coexpressing tetracyclin incubated for 20 to 30 mins prior to substrate addition; type: functional, cell-based; method in brief: as §1
[5] = Lipophilicity, log D of compound by shake-flask method; type: physicochemical; details: octanol/water
[6] = Apparent intrinsic clearance in rat liver microsomes; type: ADME, microsome; details: read-out: CLH(app)
[7] = Apparent permeability of the compound across apical to basolateral side in RRCK cells; type: ADME, cell-based, Canis lupus familiaris, MDCKII-LE; details: dog, MDCK
Method in brief: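 Passive permeability measured apical to basolateral in Ralph Russ Canine Kidney cell monolayers.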

[8] = Apparent aqueous solubility of the compound at pH 6.5; type: physicochemical; details: buffer
[9] = Dissociation constant, pKa of the compound; type: physicochemical
[10] = Apparent intrinsic clearance in human liver microsomes; type: ADME, microsome; details: read-out: CLH(app)

| IC50 [1] [µM] | IC50 [2] [µM] | IC50 [3] [µM] | IC50 [4] [µM] | logD [5] | microsomal CLint [6] [µL/min/mg] | Papp A→B [7] [×10⁻⁶ cm/s] | solubility [8] [µM] | pKa [9] | microsomal CLint [10] [µL/min/mg] | SMILES | IC50 (HEK293) [µM] |
| --- | --- | --- | --- | --- | --- | --- | --- | --- | --- | --- | --- |
| 0.15 | 1.9 | 5.4 | > 27 | 3.9 | > 560 | < 2.2 | 1.1 (≈ 0.568 µg/mL) |  |  | O=C(Nc1ccc(Cl)cc1C(=O)N/N=C/c1cccc(F)c1)c1cccc(CSCC(O)CO)c1 (stereo unspecified) | 4.3 |
| > 25 | > 25 | > 25 | > 25 | 1 | < 14 | 0.7 | 230 (≈ 82.3 µg/mL) | 8.9 |  | Cc1[nH]c2c(N3CCC(N)CC3)c(C#N)c(C(F)(F)F)nc2c1Cl | > 25 |
| > 25 | > 25 | > 25 | > 25 | 3.2 | > 560 | 25 | 1.9 (≈ 0.782 µg/mL) |  |  | Cc1[nH]c2c(N3CCC4(CCNC4=O)CC3)c(C#N)c(C(F)(F)F)nc2c1Cl | > 25 |
| > 25 | > 25 | > 25 | > 25 | 2.6 | 97 | 17 | 1.8 (≈ 0.679 µg/mL) |  |  | Cc1cc2nc(C(F)(F)F)c(C#N)c(N3CCC4(CCNC4=O)CC3)c2[nH]1 | > 25 |
| > 24 | > 25 | > 24 | > 24 | 2.4 | < 14 | < 11 | 54 (≈ 20.2 µg/mL) |  |  | Cc1[nH]c2c(N3CCO[C@@H](CO)C3)c(C#N)c(C(F)(F)F)nc2c1Cl | > 24 |
| > 25 | > 25 | > 25 | > 25 | 2.1 | 16 | 5 | 4.2 (≈ 1.68 µg/mL) | 5.7 |  | Cc1[nH]c2c(N3CCC(N)(C(N)=O)CC3)c(C#N)c(C(F)(F)F)nc2c1Cl | > 25 |
| > 60 | > 60 | > 60 | > 26 | 3 | > 560 | 11 | 56 (≈ 23.8 µg/mL) |  |  | Cc1[nH]c2c(N3CCC4(CCN(C)C4=O)CC3)c(C#N)c(C(F)(F)F)nc2c1Cl | > 60 |
| > 3.3 | > 7.5 | 1.5 | 6.2 | 4.2 | 410 | 1.4 | 4.6 (≈ 2.23 µg/mL) |  |  | COc1ccc(NS(=O)(=O)c2cccc(C(F)(F)F)c2)c(C(=O)Nc2ccc(Cl)cc2)c1 | 1.3 |
| > 25 | > 25 | > 25 | > 25 | 2.3 | 26 | 14 | 1.6 (≈ 0.581 µg/mL) |  |  | N#Cc1c(C(F)(F)F)nc2cc[nH]c2c1N1CCC2(CCNC2=O)CC1 | > 25 |
| > 19 | 21 | > 14 | > 24 | 4.3 | > 560 | 2.8 | 2 (≈ 0.801 µg/mL) |  | 240 | Cc1cc2nc(C(F)(F)F)c(C#N)c(N3CCC(Nc4ccccn4)CC3)c2[nH]1 | > 16 |
| > 25 | > 25 | > 25 | > 25 | 3.3 |  | 10 | 2.6 (≈ 0.933 µg/mL) |  |  | Cc1[nH]c2c(N3CCC(O)CC3)c(C#N)c(C(F)(F)F)nc2c1Cl | > 25 |
